Source: ChEMBL document CHEMBL3414425, “Synthesis and biological evaluation of new imidazo[2,1-b][1,3,4]thiadiazole-benzimidazole derivatives” (Eur J Med Chem, 2015)
Converted amounts (≈) assume the structure as drawn. The source made the active and inactive calls. The calls are words filed in the database; no cut-off is given here.

Tests used:
Staphylococcus aureus [1] = experiment: Antibacterial activity against Staphylococcus aureus at 1 mg/ml incubated for 18 hrs by well plate technique; format: functional; conditions: for zone of inhibition at 1000 µg/mL: read-out: DIZ
Summary of the method: (§1)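 Bacteria kept on nutrient agar at 37 °C, grown statically in nutrient broth (start ~10-100 cfu/mL) at 37 °C for 18-24 h. Suspensions diluted in saline and spread on nutrient agar, then wells cut with a cork borer. Compound in DMSO at 1 or 0.5 mg/mL added to wells, 37 °C, 18 h. Inhibition zone diameter measured minus DMSO value; triplicate; streptomycin standard.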

[2] = tested on: Chrysosporium keratinophilum; experiment: Antifungal activity against Chrysosporium keratinophilum at 0.5 mg/ml incubated for 3 days; format: functional; conditions: for zone of inhibition at 500 µg/mL: 72 h, read-out: IZ
Summary of the method: (§2)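 Well plate method on potato dextrose agar. Fungal stock suspended in distilled water with Tween 80 and swabbed over plates. Samples in DMSO at 1 and 0.5 mg/mL added to wells, incubated 25 °C for 3 days, then scored for inhibition zones; fluconazole standard.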

[3] = Antioxidant activity assessed as DPPH radical scavenging activity incubated for 10 mins by UV-visible spectrometry; format: physicochemical
Summary of the method: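 DPPH free-radical scavenging; absorbance read at 517 nm against a methanol blank. % scavenging = (A control − A sample)/A control × 100.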

Pseudomonas aeruginosa [4] = experiment: Antibacterial activity against Pseudomonas aeruginosa at 1 mg/ml incubated for 18 hrs by well plate technique; format: functional; conditions: for zone of inhibition at 1000 µg/mL: read-out: DIZ; summary of the method: as §1
Aspergillus flavus [5] = experiment: Antifungal activity against Aspergillus flavus at 1 mg/ml incubated for 3 days; format: functional; conditions: for zone of inhibition at 1000 µg/mL: 72 h, read-out: IZ; summary of the method: as §2
Salmonella typhi [6] = experiment: Antibacterial activity against Salmonella typhi at 1 mg/ml incubated for 18 hrs by well plate technique; format: functional, Salmonella enterica subsp. enterica serovar Typhi; conditions: for zone of inhibition at 1000 µg/mL: Salmonella enterica, read-out: DIZ; for diameter of the inhibition zone (DIZ): Salmonella enterica subsp. enterica serovar Typhi
Summary of the method: (§3)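 Well diffusion on nutrient agar; strains kept on nutrient agar at 37 °C, grown statically in nutrient broth 18-24 h at 37 °C, diluted in saline, 0.1 ml spread per plate. Compounds in DMSO at 1 and 0.5 mg/mL added to cork-bored wells; 18 h at 37 °C. Inhibition zone diameter measured, DMSO value subtracted; triplicate; streptomycin reference.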

Staphylococcus aureus [7] = experiment: Antibacterial activity against Staphylococcus aureus at 0.5 mg/ml incubated for 18 hrs by well plate technique; format: functional; conditions: for zone of inhibition at 500 µg/mL: read-out: DIZ; summary of the method: as §1
Escherichia coli [8] = experiment: Antibacterial activity against Escherichia coli at 1 mg/ml incubated for 18 hrs by well plate technique; format: functional; conditions: for zone of inhibition at 1000 µg/mL: read-out: DIZ; summary of the method: as §1
[9] = tested on: Chrysosporium keratinophilum; experiment: Antifungal activity against Chrysosporium keratinophilum at 1 mg/ml incubated for 3 days; format: functional; conditions: for zone of inhibition at 1000 µg/mL: 72 h, read-out: IZ; summary of the method: as §2
Candida albicans [10] = experiment: Antifungal activity against Candida albicans at 1 mg/ml incubated for 3 days; format: functional; conditions: for zone of inhibition at 1000 µg/mL: 72 h, read-out: IZ; summary of the method: as §2
Aspergillus flavus [11] = experiment: Antifungal activity against Aspergillus flavus at 0.5 mg/ml incubated for 3 days; format: functional; conditions: for zone of inhibition at 500 µg/mL: 72 h, read-out: IZ; summary of the method: as §2
Candida albicans [12] = experiment: Antifungal activity against Candida albicans at 0.5 mg/ml incubated for 3 days; format: functional; conditions: for zone of inhibition at 500 µg/mL: 72 h, read-out: IZ; summary of the method: as §2
Pseudomonas aeruginosa [13] = experiment: Antibacterial activity against Pseudomonas aeruginosa at 0.5 mg/ml incubated for 18 hrs by well plate technique; format: functional; conditions: for zone of inhibition at 500 µg/mL: read-out: DIZ; summary of the method: as §1
[14] = tested on: Mycobacterium tuberculosis; experiment: Antitubercular activity against Mycobacterium tuberculosis H37Rv ATCC 27294/XDR-TB incubated for 28 days by agar dilution method; format: functional; conditions: 672 h
Summary of the method: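 Agar dilution: two-fold dilutions in Middlebrook 7H11 agar with OADC. Inoculum from fresh 7H11/OADC slants adjusted to 1 mg/mL wet weight in 0.05% Tween 80 saline, diluted 10^-2 (~10⁷ cfu/mL); 5 µL spotted per tube. Incubated 37 °C; MIC, lowest concentration fully inhibiting growth, read after 28 days, in triplicate.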

Salmonella typhi [15] = experiment: Antibacterial activity against Salmonella typhi at 0.5 mg/ml incubated for 18 hrs by well plate technique; format: functional, Salmonella enterica subsp. enterica serovar Typhi; conditions: for zone of inhibition at 500 µg/mL: Salmonella enterica, read-out: DIZ; for diameter of the inhibition zone (DIZ): Salmonella enterica subsp. enterica serovar Typhi; summary of the method: as §3
Escherichia coli [16] = experiment: Antibacterial activity against Escherichia coli at 0.5 mg/ml incubated for 18 hrs by well plate technique; format: functional; conditions: for zone of inhibition at 500 µg/mL: read-out: DIZ; summary of the method: as §1

Compound	zone of inhibition at 1000 µg/mL (Staphylococcus aureus [1]) [mm]	zone of inhibition at 500 µg/mL [2] [mm]	inhibition (INH) [3] [%]	zone of inhibition at 1000 µg/mL (Pseudomonas aeruginosa [4]) [mm]	zone of inhibition at 1000 µg/mL (Aspergillus flavus [5]) [mm]	zone of inhibition at 1000 µg/mL (Salmonella typhi [6]) [mm]	zone of inhibition at 500 µg/mL (Staphylococcus aureus [7]) [mm]	zone of inhibition at 1000 µg/mL (Escherichia coli [8]) [mm]	zone of inhibition at 1000 µg/mL [9] [mm]	zone of inhibition at 1000 µg/mL (Candida albicans [10]) [mm]	zone of inhibition at 500 µg/mL (Aspergillus flavus [11]) [mm]	zone of inhibition at 500 µg/mL (Candida albicans [12]) [mm]	zone of inhibition at 500 µg/mL (Pseudomonas aeruginosa [13]) [mm]	MIC [14] [µg/mL]	zone of inhibition at 500 µg/mL (Salmonella typhi [15]) [mm]	zone of inhibition at 500 µg/mL (Escherichia coli [16]) [mm]	inhibition zone (IZ) [2]	diameter of the inhibition zone (DIZ) (Staphylococcus aureus [1])	diameter of the inhibition zone (DIZ) (Pseudomonas aeruginosa [4])	diameter of the inhibition zone (DIZ) (Salmonella typhi [6])	other results
Cc1nn2c(-c3nc4ccccc4[nH]3)c(-c3ccc(Cl)cc3)nc2s1	4	6	28.8	5	6	3	3	4	7	6	5	4	3	25 (≈ 68.3 µM)	1	3	–	–	–	–	–
COc1ccc(-c2nc3sc(-c4ccc(F)cc4)nn3c2-c2nc3cc([N+](=O)[O-])ccc3[nH]2)cc1	5	2	30.8	6	5	4	3	5	4	5	3	2	3	12.5 (≈ 25.7 µM)	3	3	–	–	–	–	–
Cc1ccc(-c2nc3sc(C)nn3c2-c2nc3cc(Cl)ccc3[nH]2)cc1	10	–	30.6	9	3	8	7	8	2	4	1	1	6	50 (≈ 132 µM)	7	5	inactive	–	–	–	–
COc1ccc(-c2nc3sc(C)nn3c2-c2nc3cc([N+](=O)[O-])ccc3[nH]2)cc1	–	2	22.6	–	2	–	–	–	3	2	1	1	–	12.5 (≈ 30.8 µM)	–	–	–	inactive	inactive	inactive	diameter of the inhibition zone (DIZ) (Staphylococcus aureus [7]): inactive; diameter of the inhibition zone (DIZ) (Escherichia coli [8]): inactive; diameter of the inhibition zone (DIZ) (Pseudomonas aeruginosa [13]): inactive; diameter of the inhibition zone (DIZ) (Salmonella typhi [15]): inactive; diameter of the inhibition zone (DIZ) (Escherichia coli [16]): inactive
COc1ccc(-c2nc3sc(-c4ccc(F)cc4)nn3c2-c2nc3ccccc3[nH]2)cc1	–	–	25.4	–	–	–	–	–	–	–	–	–	–	12.5 (≈ 28.3 µM)	–	–	inactive	inactive	inactive	inactive	inhibition zone (IZ) (Aspergillus flavus [5]): inactive; diameter of the inhibition zone (DIZ) (Staphylococcus aureus [7]): inactive; diameter of the inhibition zone (DIZ) (Escherichia coli [8]): inactive; inhibition zone (IZ) [9]: inactive; inhibition zone (IZ) (Candida albicans [10]): inactive; inhibition zone (IZ) (Aspergillus flavus [11]): inactive; inhibition zone (IZ) (Candida albicans [12]): inactive; diameter of the inhibition zone (DIZ) (Pseudomonas aeruginosa [13]): inactive; diameter of the inhibition zone (DIZ) (Salmonella typhi [15]): inactive; diameter of the inhibition zone (DIZ) (Escherichia coli [16]): inactive
Cc1ccc(-c2nc3sc(C)nn3c2-c2nc3cc([N+](=O)[O-])ccc3[nH]2)cc1	–	–	28.9	–	–	–	–	–	–	–	–	–	–	50 (≈ 128 µM)	–	–	inactive	inactive	inactive	inactive	inhibition zone (IZ) (Aspergillus flavus [5]): inactive; diameter of the inhibition zone (DIZ) (Staphylococcus aureus [7]): inactive; diameter of the inhibition zone (DIZ) (Escherichia coli [8]): inactive; inhibition zone (IZ) [9]: inactive; inhibition zone (IZ) (Candida albicans [10]): inactive; inhibition zone (IZ) (Aspergillus flavus [11]): inactive; inhibition zone (IZ) (Candida albicans [12]): inactive; diameter of the inhibition zone (DIZ) (Pseudomonas aeruginosa [13]): inactive; diameter of the inhibition zone (DIZ) (Salmonella typhi [15]): inactive; diameter of the inhibition zone (DIZ) (Escherichia coli [16]): inactive
